Results: publication PMC4425413 (The Biochemical journal, 2015)

Experiments:
HeLa cells = experiment: STS-induced apoptosis; format: cell-based; details: 100 nM STS 20 h without the peptides
Procedure, shortened: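 HeLa cells in DMEM + 10% FBS, grown to 70%–80% confluence. Apoptosis induced with 100 nM staurosporine for 20 h; untreated cells as control. Early apoptosis scored by Annexin V–FITC staining, late apoptosis by TUNEL, as percentage of cells. Means + S.D. from three independent experiments.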

[1] = tested on: selenite-induced cataracts in rats; experiment: Selenite cataract in rat pups; format: in vivo, Sprague–Dawley rat; details: selenite alone compared with untreated controls

| SMILES | early-stage apoptosis (% of the cells), inducer alone (HeLa cells; Annexin V–FITC) [%] | late stage apoptosis (% of the cells), inducer alone (HeLa cells; TUNEL) [%] | total soluble lens proteins, selenite alone ([1]; Fig 9B) | lens GSH content, selenite alone ([1]; Fig 9C) |
| --- | --- | --- | --- | --- |
| CN[C@@H]1C[C@H]2O[C@@](C)([C@@H]1OC)n1c3ccccc3c3c4c(c5c6ccccc6n2c5c31)C(=O)NC4 [STS, staurosporine] | 14 | 5 | – | – |
| O=[Se]([O-])[O-].[Na+].[Na+] [sodium selenite] | – | – | reduction | reduction |
